Measurements: ChEMBL document CHEMBL1123101, “Pseudosymmetry and bioisosterism in biaryl pyridyl competitive histamine H2-receptor antagonists” (J Med Chem, 1985)
Active and inactive are the calls of the source. The rule behind the calls is not given here.

Tests used:
Canis familiaris [1] = assay: Maximum percent inhibition of acid output in pentagastrin-stimulated Heidenhain pouch dog following 10 mg/kg i.v. administration.; type: functional; settings: Canis lupus familiaris, route intravenous
How it was run: (§1)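 Fasted unanesthetized Heidenhain pouch dogs, with acid output stimulated to near maximum by continuous pentagastrin infusion into a leg vein. Gastric juice was collected every 30 min, ten collections per dog. Acid was titrated to pH 7.4 with 0.1 N NaOH. Compound or vehicle was given iv 90 min after the infusion started. Percent inhibition compares the lowest post-dose acid output with the mean output just before dosing. Single experiments.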

[2] = target: Histamine H2 receptor (Cavia porcellus) (UniProt P47747); assay: Dissociation constant of H2 receptor antagonist activity against guinea pig atrium; type: functional, tissue-based; settings: Cardiac atrium
Histamine H2 receptor (Cavia porcellus), sequence (P47747 whole entry): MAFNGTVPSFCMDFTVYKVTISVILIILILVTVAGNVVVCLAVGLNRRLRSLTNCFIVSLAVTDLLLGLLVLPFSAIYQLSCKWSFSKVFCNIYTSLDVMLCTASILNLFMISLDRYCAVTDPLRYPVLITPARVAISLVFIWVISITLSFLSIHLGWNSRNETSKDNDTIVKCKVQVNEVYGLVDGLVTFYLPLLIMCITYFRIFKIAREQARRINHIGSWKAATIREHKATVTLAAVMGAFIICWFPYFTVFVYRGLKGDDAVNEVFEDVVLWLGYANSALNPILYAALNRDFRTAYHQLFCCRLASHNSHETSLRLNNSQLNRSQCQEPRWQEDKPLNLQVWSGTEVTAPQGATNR

Canis familiaris [3] = assay: Antisecretory dose in mg/kg required for 50% inhibition in dogs by intravenous administration; type: functional, Canis lupus familiaris
How it was run: (§2)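 Pentagastrin-stimulated Heidenhain pouch dogs were dosed iv, and acid output was titrated from 30-min collections. Percent inhibition compares the lowest post-dose output with the pre-dose mean. The dose giving 50% inhibition came from linear regression of log dose on percent inhibition in n dogs.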

Canis familiaris [4] = assay: Maximum percent inhibition of acid output in pentagastrin-stimulated Heidenhain pouch dog at dose (5 mg/kg) administered intravenously; type: functional; settings: Canis lupus familiaris, iv; how it was run: as §1
Canis familiaris [5] = assay: Maximum percent inhibition of acid output in pentagastrin-stimulated Heidenhain pouch dog following 1 mg/kg i.v. administration.; type: functional; settings: Canis lupus familiaris, route intravenous; how it was run: as §1
[6] = Partition coefficient (logP); type: physicochemical; settings: octanol/water
Canis familiaris [7] = assay: Maximum percent inhibition of acid output in pentagastrin-stimulated Heidenhain pouch dog at dose (25 mg/kg) administered intravenously; type: functional; settings: Canis lupus familiaris, iv; how it was run: as §1
Canis familiaris [8] = assay: Maximum percent inhibition of acid output in pentagastrin-stimulated Heidenhain pouch dog at dose (8 mg/kg) administered intravenously; type: functional; settings: Canis lupus familiaris, iv; how it was run: as §1
Canis familiaris [9] = assay: Maximum percent inhibition of acid output in pentagastrin-stimulated Heidenhain pouch dog at dose (23 mg/kg) administered intravenously; type: functional; settings: Canis lupus familiaris, iv; how it was run: as §1
Canis familiaris [10] = assay: Maximum percent inhibition of acid output in pentagastrin-stimulated Heidenhain pouch dog at dose (0.5 mg/kg) administered intravenously; type: functional; settings: Canis lupus familiaris, iv; how it was run: as §1
Canis familiaris [11] = assay: Maximum percent inhibition of acid output in pentagastrin-stimulated Heidenhain pouch dog at dose (9 mg/kg) administered intravenously; type: functional; settings: Canis lupus familiaris, iv; how it was run: as §1
[12] = target: Histamine H2 receptor (Cavia porcellus) (UniProt P47747); assay: Dissociation constant of H2 receptor antagonist activity against guinea pig atrium;NA means not active; type: functional, tissue-based; settings: Cardiac atrium
How it was run: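 Right atria from guinea pigs killed by a blow to the head, hung isometrically in oxygenated (95% O2/5% CO2) Krebs–Henseleit buffer at pH 7.4 and 32 ± 2 °C, and stabilized about 1 h. Histamine dose–response curves were run before and after antagonist at set final concentrations, with 3- or 30-min drug equilibration. DR is the ratio of half-maximal histamine concentrations. KB = B/(DR − 1). Schild slope is log(DR − 1) vs log B.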

Canis familiaris [13] = species on record: Canis familiaris; assay: Effective dose for acid output in pentagastrin-stimulated Heidenhain pouch dog; type: functional, Canis lupus familiaris; how it was run: as §2
Canis familiaris [14] = assay: Maximum percent inhibition of acid output in pentagastrin-stimulated Heidenhain pouch dog at dose(mg/kg) administered intravenously; type: functional, Canis lupus familiaris; how it was run: as §1

SMILES | KB [2] [µM] | logP [6] | inhibition in vivo at 10 mg/kg (Canis familiaris [1]) [%] | -Log I50 (Canis familiaris [3]) | inhibition in vivo at 1 mg/kg (Canis familiaris [5]) [%] | other results
Cc1n[nH]c(-c2ccnc(CO)c2)n1 | 23 | – | 7 | – | – | –
Cc1nc(-c2ccncc2)c[nH]1 | – | – | – | – | – | inhibition in vivo at 25 mg/kg (Canis familiaris [7]): 56%
CCNc1cc(-c2nc[nH]n2)ccn1 | 5 | – | 29 | – | – | –
CCCc1cc(-c2n[nH]c(N)n2)ccn1 | 4 | – | – | – | – | inhibition in vivo at 5 mg/kg (Canis familiaris [4]): 0%
CCNc1cc(-c2c[nH]cn2)ccn1 | 0.59 | – | 27 | – | – | –
Nc1n[nH]c(-c2ccnc(N3CCCC3)c2)n1 | – | – | – | – | 0 | –
CCCCCCNc1cc(-c2n[nH]c(N)n2)ccn1 | 0.27 | 3.3 | 40 | -1.2 | – | –
CCNc1cc(-c2c[nH]c(C)n2)ccn1 | 1.4 | – | 55 | – | – | –
CCNc1cc(-c2n[nH]c(Cc3ccccc3)n2)ccn1 | – | – | 19 | – | – | KB [12]: inactive
Nc1cc(-c2n[nH]c(N)n2)ccn1 | 2.2 | 0.11 | – | -0.306 | – | ED50 (Canis familiaris [13]): 2.35 mg/kg
CCCCCCCCCCNc1cc(-c2n[nH]c(N)n2)ccn1 | – | 4.07 | – | -1.7 | – | Inhibition (Canis familiaris [14]): 14%; Kb [2]: 4.78 µM
CC(C)Nc1cc(-c2n[nH]c(N)n2)ccn1 | 3.6 | – | – | – | – | inhibition in vivo at 5 mg/kg (Canis familiaris [4]): 52%
CN(C)c1cc(-c2n[nH]c(N)n2)ccn1 | 3.2 | – | – | – | 48 | inhibition in vivo at 5 mg/kg (Canis familiaris [4]): 80%
CN/C(=N\CCSCc1nc[nH]c1C)NC#N [CIMETIDINE] | – | – | – | – | – | ED50 (Canis familiaris [13]): 1.02 mg/kg
Cc1n[nH]c(-c2ccnc(Cc3ccccc3)c2)n1 | – | – | 31 | – | – | –
CCc1cc(-c2n[nH]c(N)n2)ccn1 | 1.8 | – | – | – | – | inhibition in vivo at 5 mg/kg (Canis familiaris [4]): 55%
Cc1cc(-c2n[nH]c(N)n2)ccn1 | 13 | – | – | – | 26 | inhibition in vivo at 5 mg/kg (Canis familiaris [4]): 60%
Cc1cc(-c2c[nH]c(C)n2)ccn1 | 4.6 | – | 24 | – | – | –
CCN(C)c1cc(-c2n[nH]c(N)n2)ccn1 | – | – | – | – | 42 | –
Nc1n[nH]c(-c2ccnc(Nc3ccccc3)c2)n1 | – | – | 0 | – | – | –

More lines, main results first:

KB [2] [µM] | logP [6] | SMILES | inhibition in vivo at 10 mg/kg (Canis familiaris [1]) [%] | -Log I50 (Canis familiaris [3]) | inhibition in vivo at 1 mg/kg (Canis familiaris [5]) [%] | other results
0.77 | 1.61 | CCCNc1cc(-c2n[nH]c(N)n2)ccn1 | – | -0.379 | 33 | inhibition in vivo at 5 mg/kg (Canis familiaris [4]): 64%
0.14 | – | CC(C)(C)c1ccc(CNc2cc(-c3n[nH]c(N)n3)ccn2)cc1 | – | – | – | inhibition in vivo at 8 mg/kg (Canis familiaris [8]): 0%
42 | – | Nc1n[nH]c(-c2ccncc2)n1 | 43 | – | – | inhibition in vivo at 23 mg/kg (Canis familiaris [9]): 73%
4.5 | – | CCNc1cc(-c2n[nH]c(CO)n2)ccn1 | 53 | – | 20 | –
1.9 | 2.63 | Nc1n[nH]c(-c2ccnc(NCCc3ccccc3)c2)n1 | 50 | -1 | – | –
4.7 | – | CCNc1cc(-c2n[nH]c(NCC)n2)ccn1 | – | – | 38 | inhibition in vivo at 0.5 mg/kg (Canis familiaris [10]): 21%
1.3 | – | CCNc1cc(-c2n[nH]c(NC)n2)ccn1 | 72 | – | 35 | –
2 | 0.24 | Nc1n[nH]c(-c2ccnc(NCCO)c2)n1 | 34 | -1.31 | – | –
0.67 | 2.15 | CCCCNc1cc(-c2n[nH]c(N)n2)ccn1 | – | -0.5 | 29 | inhibition in vivo at 9 mg/kg (Canis familiaris [11]): 69%
0.55 | – | CCNc1cc(-c2n[nH]c(C)n2)ccn1 | – | – | 35 | –
0.23 | 1.13 | CCNc1cc(-c2n[nH]c(N)n2)ccn1 | – | -0.028 | – | ED50 (Canis familiaris [13]): 0.87 mg/kg
0.13 | 2.69 | Cc1ccc(CNc2cc(-c3n[nH]c(N)n3)ccn2)cc1 | – | -1.03 | – | inhibition in vivo at 5 mg/kg (Canis familiaris [4]): 33%
0.3 | 2.85 | Nc1n[nH]c(-c2ccnc(NCc3ccc(Cl)cc3)c2)n1 | – | -0.428 | 21 | –
3.5 | 0.94 | COCCNc1cc(-c2n[nH]c(N)n2)ccn1 | 50 | -0.88 | 11 | –
3.3 | – | CCNc1cc(-c2c[nH]c(N)n2)ccn1 | 74 | – | 22 | –
1.3 | – | CCNc1cc(-c2n[nH]c(CC)n2)ccn1 | – | – | – | inhibition in vivo at 5 mg/kg (Canis familiaris [4]): 17%
0.11 | 3.08 | Cc1ccc(CNc2cc(-c3n[nH]c(N)n3)ccn2)cc1C | – | -0.718 | – | inhibition in vivo at 5 mg/kg (Canis familiaris [4]): 49%
11 | – | CCCc1n[nH]c(-c2ccnc(NCC)c2)n1 | 45 | – | – | –
0.71 | 2.15 | Nc1n[nH]c(-c2ccnc(NCc3ccccc3)c2)n1 | 72 | -0.568 | 21 | –
0.56 | 0.694 | CNc1cc(-c2n[nH]c(N)n2)ccn1 | – | 0 | 50 | –
0.48 | 1.26 | C=CCNc1cc(-c2nc(N)n[nH]2)ccn1 | – | -0.37 | 31 | –
– | 3.05 | Nc1n[nH]c(-c2ccnc(NCCCc3ccccc3)c2)n1 | 30 | – | – | –
